Laboratory results taken from PMC3940261 (Integrative biology : quantitative biosciences from nano to …, 2014).

Legend:
aminopeptidase N (CD 13) = conditions: in vitro; cited from earlier work
LTA4 hydrolase = conditions: in vitro; cited from earlier work
leucine aminopeptidase = conditions: in vitro; cited from earlier work
[1] = target: purine-sensitive aminopeptidase (PuSA); conditions: in vitro; cited from earlier work
[2] = tested on: peptidase activity in U937 cells; assay: Single-cell chemical cytometry of fluorescent reporter peptide degradation; format: cell-based, human; conditions: for most common fragment peak pattern: single U937 cells
[3] = tested on: peptidase activity in U937 cells; format: cell-based, human; conditions: ensemble lysates, commercial capillary electrophoresis system
In short: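 U937 cells were cultured long-term with the test compound (1, 2, 4, 8, 16 μM; DMSO ≤0.1%) or DMSO vehicle. A FAM-labelled reporter peptide (100 μM) and a carboxyfluorescein internal standard (20 μM) were loaded by pinocytosis for 10 min at 37 °C; hypotonic lysis set t = 0. Cells were held at 10⁶ cells/mL for 1 h at room temperature, then heat-lysed at 95 °C for 4 min. Supernatant was run on a bare 30-cm, 30-μm i.d. capillary, spiked with intact-substrate and K-FAM standards, and peaks were Gaussian-fitted.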

[4] = tested on: four common aminopeptidases; conditions: cited from earlier work
[5] = tested on: degradation of a fluorogenic reporter; conditions: 24 h exposure to media containing 1 μM Tosedostat; cited from earlier work

Row | Compound | IC50 (aminopeptidase N (CD 13)) | IC50 (LTA4 hydrolase) | IC50 (leucine aminopeptidase) | IC50 [1] | peptidase activity in drug-treated cells relative to a vehicle control ([2]; at all doses (1, 2, 4, 8, 16 μM)) | most common fragment peak pattern ([2]; dose 1 μM) | most common fragment peak pattern ([2]; dose 2 μM) | most common fragment peak pattern ([2]; dose 4 μM) | most common fragment peak pattern ([2]; dose 8 μM) | number of fluorescent fragment peaks from drug-treated cells [3] | IC50 [4] | inhibition of degradation of a fluorogenic reporter [5]
1 | CC(C)C[C@@H](C(=O)N[C@H](C(=O)O)c1ccccc1)[C@H](O)C(=O)NO [active form of Tosedostat] | nanomolar range | nanomolar range | nanomolar range | nanomolar range | – | – | – | – | – | – | – | –
2 | CC(C)C[C@@H](C(=O)N[C@H](C(=O)OC1CCCC1)c1ccccc1)[C@H](O)C(=O)NO [Tosedostat] | – | – | – | – | inhibited | 3 peaks | 3 peaks | 2 peaks | 2 peaks | ≤ 8 fluorescent fragment peaks | nanomolar-range | 50%
